# Experimental data from ChEMBL document CHEMBL5528045, “Discovery of Orally Bioavailable FmlH Lectin Antagonists as Treatment for Urinary Tract Infections” (J Med Chem, 2024).
# Tests used:
# [1] = tested on: FmlH (Escherichia coli); test: Inhibition of C-terminal 6His-tagged biotinylated FmIH (Escherichia coli CFT073) expressed in Escherichia coli C600 cells incubated for 1 hr
# [2] = Initial plasma concentration in mouse at 3 mg/kg, iv by LC-MS/MS method; assay type: ADME, organism-based
# Procedure, shortened: (§1)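 Single dose in mice, given 3 mg/kg intravenously or 10 mg/kg orally. Plasma was followed over 8 h, and the mean plasma concentration-time profile was used. Oral bioavailability (%F) was calculated from the IV and PO exposures.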
# [3] = Half-life in mouse at 3 mg/kg, iv by LC-MS/MS method; assay type: ADME, organism-based; conditions: in vivo
# Procedure, shortened: as §1
# [4] = Volume of distribution at steady state in mouse at 3 mg/kg, iv by LC-MS/MS method; assay type: ADME, organism-based; conditions: in vivo, read-out: Vdss
# Procedure, shortened: as §1
# [5] = Clearance in mouse at 3 mg/kg, iv by LC-MS/MS method; assay type: ADME, organism-based; conditions: in vivo
# Procedure, shortened: as §1
# [6] = Tlast in mouse at 3 mg/kg, iv by LC-MS/MS method; assay type: ADME, organism-based; conditions: in vivo
# Procedure, shortened: as §1
# [7] = AUC(0 to last) in mouse at 3 mg/kg, iv by LC-MS/MS method; assay type: ADME, organism-based; conditions: in vivo
# Procedure, shortened: as §1
# [8] = AUCinfinity in mouse at 3 mg/kg, iv by LC-MS/MS method; assay type: ADME, organism-based; conditions: in vivo
# Procedure, shortened: as §1
# [9] = Mean residence time(0 to last) in mouse at 3 mg/kg, iv by LC-MS/MS method; assay type: ADME, organism-based; conditions: in vivo
# Procedure, shortened: as §1
# [10] = Mean residence time(0 to infinity) in mouse at 3 mg/kg, iv by LC-MS/MS method; assay type: ADME, organism-based; conditions: in vivo
# Procedure, shortened: as §1
# [11] = AUCextra in mouse at 3 mg/kg, iv by LC-MS/MS method; assay type: ADME, organism-based; conditions: in vivo
# Procedure, shortened: as §1
# [12] = AUMCextra in mouse at 3 mg/kg, iv by LC-MS/MS method; assay type: ADME, organism-based; conditions: in vivo
# Procedure, shortened: as §1
# [13] = Cmax in mouse at 10 mg/kg, po by LC-MS/MS method; assay type: ADME, organism-based; conditions: in vivo
# Procedure, shortened: as §1
# [14] = Tmax in mouse at 10 mg/kg, po by LC-MS/MS method; assay type: ADME, organism-based; conditions: in vivo
# Procedure, shortened: as §1
# [15] = Half life in mouse at 10 mg/kg, po by LC-MS/MS method; assay type: ADME, organism-based; conditions: in vivo
# Procedure, shortened: as §1
# [16] = AUC(0 to last) in mouse at 10 mg/kg, po by LC-MS/MS method; assay type: ADME, organism-based; conditions: in vivo
# Procedure, shortened: as §1
# [17] = AUC(0 to infinity) in mouse at 10 mg/kg, po by LC-MS/MS method; assay type: ADME, organism-based; conditions: in vivo
# Procedure, shortened: as §1
# [18] = MRT(0 to last) in mouse at 10 mg/kg, po by LC-MS/MS method; assay type: ADME, organism-based; conditions: in vivo
# Procedure, shortened: as §1
# [19] = MRT(0 to infinity) in mouse at 10 mg/kg, po by LC-MS/MS method; assay type: ADME, organism-based; conditions: in vivo
# Procedure, shortened: as §1
# [20] = AUCextra in mouse at 10 mg/kg, po by LC-MS/MS method; assay type: ADME, organism-based; conditions: in vivo
# Procedure, shortened: as §1
# [21] = AUMCextra in mouse at 10 mg/kg, po by LC-MS/MS method; assay type: ADME, organism-based; conditions: in vivo
# Procedure, shortened: as §1
# [22] = Oral bioavailability in mouse at 10 mg/kg by LC-MS/MS method; assay type: ADME, organism-based; conditions: in vivo
# Procedure, shortened: as §1
# [23] = Tlast in mouse at 10 mg/kg, po by LC-MS/MS method; assay type: ADME, organism-based; conditions: in vivo
# Procedure, shortened: as §1
# [24] = Drug concentration in mouse urine at 2 mg/kg, po measured at 24 hrs by HPLC-MS/MS analysis; assay type: ADME, organism-based; conditions: read-out: Ct
# Procedure, shortened: (§2)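 9-week-old C3H/HeN mice, n=5 per dose group, were dosed once by oral gavage. The compound was in 1% methyl cellulose, vortexed, sonicated 20 min, warmed at 50 °C for 10 min and vortexed again just before dosing. Mean urine concentration is reported.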
# [25] = Drug concentration in mouse urine at 20 mg/kg, po measured at 24 hrs by HPLC-MS/MS analysis; assay type: ADME, organism-based; conditions: read-out: Ct
# Procedure, shortened: as §2
smiles,measurement,setting,value
CC(=O)N[C@H]1[C@H](Oc2cccc(C(F)(F)F)c2-c2cccc(NS(C)(=O)=O)c2)O[C@H](CO)[C@H](O)[C@@H]1O,IC50,[1],35 nM
CC(=O)N[C@H]1[C@H](Oc2ccccc2-c2cccc(NS(C)(=O)=O)c2)O[C@H](CO)[C@H](O)[C@@H]1O,IC50,[1],230 nM
CS(=O)(=O)Nc1cccc(-c2ccccc2O[C@@H]2O[C@H](CO)[C@H](O)[C@H](O)[C@H]2O)c1,IC50,[1],1600 nM
CS(=O)(=O)Nc1cccc(-c2ccccc2C[C@@H]2O[C@H](CO)[C@H](O)[C@H](O)[C@H]2[N+](=O)[O-])c1,IC50,[1],> 50000 nM
CC(=O)N[C@H]1[C@H](Oc2cccc(C(F)(F)F)c2-c2ccc(F)c(NS(C)(=O)=O)c2)O[C@H](CO)[C@H](O)[C@@H]1O,IC50,[1],890 nM
CC(=O)N[C@H]1[C@H](Oc2cccc(C(F)(F)F)c2-c2cc(F)cc(C#N)c2)O[C@H](CO)[C@H](O)[C@@H]1O,IC50,[1],2000 nM
CC(=O)N[C@H]1[C@H](Oc2cccc(C(F)(F)F)c2-c2cccc(F)c2)O[C@H](CO)[C@H](O)[C@@H]1O,IC50,[1],480 nM
CC(=O)N[C@H]1[C@H](Oc2cccc(C(F)(F)F)c2-c2cccc(F)c2F)O[C@H](CO)[C@H](O)[C@@H]1O,IC50,[1],590 nM
CC(=O)N[C@H]1[C@H](Oc2cccc(C(F)(F)F)c2-c2ccc(F)c(F)c2F)O[C@H](CO)[C@H](O)[C@@H]1O,IC50,[1],700 nM
CC(=O)N[C@H]1[C@H](Oc2cccc(C(F)(F)F)c2-c2cccc(C(=O)NS(C)(=O)=O)c2)O[C@H](CO)[C@H](O)[C@@H]1O,IC50,[1],310 nM
CS(=O)(=O)Nc1cccc(-c2ccccc2C[C@@H]2O[C@H](CO)[C@H](O)[C@H](O)[C@H]2O)c1,IC50,[1],15000 nM
CC(=O)N[C@@H]1[C@@H](O)[C@@H](O)[C@@H](CO)O[C@H]1C(=O)Nc1ccccc1-c1cccc(NS(C)(=O)=O)c1,IC50,[1],6900 nM
CC(=O)N[C@H]1[C@H](Oc2cccc(C(F)(F)F)c2-c2cc(F)cc(C(F)(F)F)c2)O[C@H](CO)[C@H](O)[C@@H]1O,IC50,[1],9000 nM
CC(=O)N[C@@H]1[C@@H](O)[C@@H](O)[C@@H](CO)O[C@H]1Cc1ccccc1-c1cccc(NS(C)(=O)=O)c1,IC50,[1],15000 nM
CC(=O)N[C@H]1[C@H](Oc2cccc(C(F)(F)F)c2-c2ccc(F)c(NS(=O)(=O)c3ccccc3)c2)O[C@H](CO)[C@H](O)[C@@H]1O,IC50,[1],190 nM
CC(=O)N[C@H]1[C@H](Oc2cccc(C(F)(F)F)c2-c2ccc3ccn(S(C)(=O)=O)c3c2)O[C@H](CO)[C@H](O)[C@@H]1O,IC50,[1],600 nM
CC(=O)N[C@H]1[C@H](Oc2cccc(C(F)(F)F)c2-c2cc(F)cc(F)c2)O[C@H](CO)[C@H](O)[C@@H]1O,IC50,[1],6000 nM
CC(=O)N[C@H]1[C@H](Oc2cccc(C(F)(F)F)c2-c2cc(C#N)cc(C(F)(F)F)c2)O[C@H](CO)[C@H](O)[C@@H]1O,IC50,[1],6000 nM
CC(=O)N[C@H]1[C@H](Oc2cccc(C(F)(F)F)c2-c2ccc(F)cc2F)O[C@H](CO)[C@H](O)[C@@H]1O,IC50,[1],320 nM
CC(=O)N[C@H]1[C@H](Oc2cccc(C(F)(F)F)c2-c2cccc(CC#N)c2)O[C@H](CO)[C@H](O)[C@@H]1O,IC50,[1],800 nM
CC(=O)N[C@H]1[C@H](Oc2cccc(C(F)(F)F)c2-c2ccc(F)c(F)c2)O[C@H](CO)[C@H](O)[C@@H]1O,C0,[2],3190 ng/mL
same,half-life,[3],1.26 h
same,Vd,[4],2.39 L/kg
same,clearance,[5],28 mL/min/kg
same,Tlast,[6],8 h
same,AUC(0-t),[7],1790 ng·h/mL
same,AUC(0-inf),[8],1810 ng·h/mL
same,MRT last,[9],1.34 h
same,MRT inf,[10],1.43 h
same,%AUCextra,[11],1.07%
same,AUMC,[12],7.31%
same,Cmax,[13],472 ng/mL
same,Tmax,[14],2.64 h
same,half-life,[15],1.8 h
same,AUC(0-t),[16],1830 ng·h/mL
same,AUC(0-inf),[17],1860 ng·h/mL
same,MRT last,[18],3.53 h
same,MRT inf,[19],3.67 h
same,%AUCextra,[20],1.64%
same,AUMC,[21],5.96%
same,bioavailability,[22],30.7%
same,IC50,[1],240 nM
CC(=O)N[C@H]1[C@H](Oc2cccc(C(F)(F)F)c2-c2cccc(CS(C)(=O)=O)c2)O[C@H](CO)[C@H](O)[C@@H]1O,IC50,[1],450 nM
CS(=O)(=O)Nc1cccc(-c2ccccc2C[C@@H]2O[C@H](CO)[C@H](O)[C@H](O)[C@H]2F)c1,IC50,[1],7300 nM
CC(=O)N[C@H]1[C@H](Oc2cccc(C(F)(F)F)c2-c2cccc(N(C)S(=O)(=O)O)c2)O[C@H](CO)[C@H](O)[C@@H]1O,IC50,[1],2000 nM
CC(=O)N[C@H]1[C@H](Oc2cccc(C(F)(F)F)c2-c2ccccc2F)O[C@H](CO)[C@H](O)[C@@H]1O,IC50,[1],710 nM
COc1cc(F)cc(-c2c(O[C@@H]3O[C@H](CO)[C@H](O)[C@H](O)[C@H]3NC(C)=O)cccc2C(F)(F)F)c1,IC50,[1],6000 nM
CC(=O)N[C@H]1[C@H](Oc2cccc(C(F)(F)F)c2-c2ccc(F)cc2)O[C@H](CO)[C@H](O)[C@@H]1O,C0,[2],4430 ng/mL
same,half-life,[3],1.47 h
same,Vd,[4],1.42 L/kg
same,clearance,[5],13.6 mL/min/kg
same,Tlast,[6],8 h
same,AUC(0-t),[7],3660 ng·h/mL
same,AUC(0-inf),[8],3740 ng·h/mL
same,MRT last,[9],1.59 h
same,MRT inf,[10],1.75 h
same,%AUCextra,[11],1.9%
same,AUMC,[12],10.8%
same,Cmax,[13],1480 ng/mL
same,Tmax,[14],2 h
same,half-life,[15],1.92 h
same,Tlast,[23],8 h
same,AUC(0-t),[16],6070 ng·h/mL
same,AUC(0-inf),[17],6560 ng·h/mL
same,MRT last,[18],3.18 h
same,MRT inf,[19],3.75 h
same,%AUCextra,[20],7.55%
same,AUMC,[21],21.6%
same,bioavailability,[22],52.7%
same,concentration at 24 h,[24],15.8 ng/mL
same,concentration at 24 h,[25],66.3 ng/mL
same,IC50,[1],190 nM
COc1cc(-c2c(O[C@@H]3O[C@H](CO)[C@H](O)[C@H](O)[C@H]3NC(C)=O)cccc2C(F)(F)F)cc(C(F)(F)F)c1,IC50,[1],18000 nM
